Experimental data taken from ChEMBL document CHEMBL1153007, “Mono and bis-6-arylbenzimidazo[1,2-c]quinazolines: a new class of antimicrobial agents” (2009).
Values after ≈ are worked out from the molar mass of the structure shown.

Experiments:
[1] = test system: Klebsiella pneumoniae; test: Antibacterial activity against Klebsiella pneumoniae at 1000 ug/ml after 24 hrs by agar diffusion method; type: functional; settings: read-out: IZ
In short: (§1)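 Cup-plate agar diffusion on nutrient agar. Cultures grown overnight in NA broth at 37 °C and swabbed onto plates. Test solution at 1000 μg/ml added to 6 mm bores. Plates incubated at 37 °C for 24 h; zone of inhibition measured. Ampicillin plate as standard; one-way ANOVA at p ≤ 0.05.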

[2] = test system: Streptococcus pyogenes; test: Antibacterial activity against Streptococcus pyogenes at 1000 ug/ml after 24 hrs by agar diffusion method; type: functional; settings: read-out: IZ; in short: as §1
[3] = test system: Aspergillus niger; test: Antifungal activity against Aspergillus niger at 1000 ug/ml after 72 hrs by agar diffusion method; type: functional; settings: read-out: IZ
In short: (§2)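 Strains grown and maintained on Sabouraud glucose agar. Test solution at 1000 µg/ml placed in bores cut in the agar. Plates incubated at 26 °C for 72 h, then the zone of inhibition around each bore was measured. Ketoconazole plates as standard; one-way ANOVA at p ≤ 0.05.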

[4] = test system: Staphylococcus aureus; test: Antibacterial activity against Staphylococcus aureus at 1000 ug/ml after 24 hrs by agar diffusion method; type: functional; settings: read-out: IZ; in short: as §1
[5] = test system: Bacillus subtilis; test: Antibacterial activity against Bacillus subtilis at 1000 ug/ml after 24 hrs by agar diffusion method; type: functional; settings: read-out: IZ; in short: as §1
[6] = test system: Candida albicans; test: Antifungal activity against Candida albicans at 1000 ug/ml after 72 hrs by agar diffusion method; type: functional; settings: read-out: IZ; in short: as §2
[7] = test system: Escherichia coli; test: Antibacterial activity against Escherichia coli at 1000 ug/ml after 24 hrs by agar diffusion method; type: functional; settings: read-out: IZ; in short: as §1
[8] = test system: Salmonella enterica subsp. enterica; test: Antibacterial activity against Salmonella Typhimurium at 1000 ug/ml after 24 hrs by agar diffusion method; type: functional, Salmonella enterica subsp. enterica serovar Typhimurium; settings: read-out: IZ; in short: as §1
[9] = test system: Trichoderma viride; test: Antifungal activity against Trichoderma viride at 1000 ug/ml after 72 hrs by agar diffusion method; type: functional; settings: read-out: IZ; in short: as §2
[10] = test system: Candida albicans; test: Antifungal activity against Candida albicans after 72 hrs by liquid dilution method; type: functional
In short: (§3)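 Liquid dilution in tubes: 1 ml compound solution (stocks 2.5–50 µg/ml, prepared in appropriate solvent) plus 0.2 ml fungal inoculum and 3.8 ml sterile water; checked for turbidity. MIC taken as lowest concentration with no visible growth. Ketoconazole as reference.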

[11] = test system: Escherichia coli; test: Antibacterial activity against Escherichia coli after 24 hrs by liquid dilution method; type: functional
In short: (§4)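 Liquid dilution in tubes: 1 ml compound solution (stocks 2.5, 5, 10, 15, 20, 25, 30, 35, 40, 45, 50 µg/ml, prepared in appropriate solvent) plus 0.2 ml bacterial inoculum and 3.8 ml sterile water; incubated 24 h, checked for turbidity. MIC taken as lowest concentration with no growth. Ampicillin as reference.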

[12] = test system: Salmonella enterica subsp. enterica; test: Antibacterial activity against Salmonella Typhimurium after 24 hrs by liquid dilution method; type: functional, Salmonella enterica subsp. enterica serovar Typhimurium; in short: as §4
[13] = test system: Trichoderma viride; test: Antifungal activity against Trichoderma viride after 24 hrs by liquid dilution method
[14] = test system: Staphylococcus aureus; test: Antibacterial activity against Staphylococcus aureus after 24 hrs by liquid dilution method; type: functional; in short: as §4
[15] = test system: Bacillus subtilis; test: Antibacterial activity against Bacillus subtilis after 24 hrs by liquid dilution method; type: functional; in short: as §4
[16] = test system: Klebsiella pneumoniae; test: Antibacterial activity against Klebsiella pneumoniae after 24 hrs by liquid dilution method; type: functional; in short: as §4
[17] = test system: Streptococcus pyogenes; test: Antibacterial activity against Streptococcus pyogenes after 24 hrs by liquid dilution method; type: functional; in short: as §4
[18] = test system: Aspergillus niger; test: Antifungal activity against Aspergillus niger after 24 hrs by liquid dilution method
[19] = test system: Trichoderma viride; test: Antifungal activity against Trichoderma viride after 72 hrs by liquid dilution method; type: functional; in short: as §3
[20] = test system: Aspergillus niger; test: Antifungal activity against Aspergillus niger after 72 hrs by liquid dilution method; type: functional; in short: as §3

Row | MIC [10] [µg/mL] | MIC [11] [µg/mL] | MIC [12] [µg/mL] | MIC [13] [µg/mL] | MIC [14] [µg/mL] | MIC [15] [µg/mL] | MIC [16] [µg/mL] | MIC [17] [µg/mL] | MIC [18] [µg/mL] | MIC [19] [µg/mL] | Compound | zone of inhibition at 1000 µg/mL [1] [mm] | zone of inhibition at 1000 µg/mL [2] [mm] | zone of inhibition at 1000 µg/mL [3] [mm] | zone of inhibition at 1000 µg/mL [4] [mm] | zone of inhibition at 1000 µg/mL [5] [mm] | zone of inhibition at 1000 µg/mL [6] [mm] | zone of inhibition at 1000 µg/mL [7] [mm] | zone of inhibition at 1000 µg/mL [8] [mm] | zone of inhibition at 1000 µg/mL [9] [mm] | MIC [20] [µg/mL]
1 |  |  |  |  |  |  |  |  |  |  | c1coc(-c2nc3ccccc3c3nc4ccccc4n23)c1 | 12 | 18 | 13 | 25 | 21 | 11 | 20 | 15 | 6 | 
2 |  |  |  |  |  |  |  |  |  |  | c1c[nH]c(-c2nc3ccccc3c3nc4ccccc4n23)c1 | 12 | 13 | 11 | 22 | 18 | 9 | 18 | 14 | 9 | 
3 | 5 (≈ 9.74 µM) | 5 (≈ 9.74 µM) | 5 (≈ 9.74 µM) | 10 (≈ 19.5 µM) | 2.5 (≈ 4.87 µM) | 15 (≈ 29.2 µM) | 5 (≈ 9.74 µM) | 10 (≈ 19.5 µM) | 2.5 (≈ 4.87 µM) |  | c1cc(-c2nc3ccccc3c3nc4ccccc4n23)nc(-c2nc3ccccc3c3nc4ccccc4n23)c1 | 49 | 50 | 50 | 52 | 45 | 50 | 50 | 46 | 45 | 
4 |  |  |  |  |  |  |  |  |  |  | c1ccc(-c2nc3ccccc3c3nc4ccccc4n23)c(-c2nc3ccccc3c3nc4ccccc4n23)c1 | 15 | 15 | 16 | 18 | 14 | 13 | 20 | 12 | 13 | 
5 |  |  |  |  |  |  |  |  |  |  | c1cc(-c2nc3ccccc3c3nc4ccccc4n23)cc(-c2nc3ccccc3c3nc4ccccc4n23)c1 | 18 | 15 | 18 | 21 | 18 | 15 | 19 | 15 | 12 | 
6 |  |  |  |  |  |  |  |  |  |  | c1ccc2c(c1)nc(-c1ccc(-c3nc4ccccc4c4nc5ccccc5n34)cc1)n1c3ccccc3nc21 | 18 | 18 | 21 | 25 | 19 | 16 | 21 | 14 | 13 | 
7 |  |  |  |  |  |  |  |  |  |  | c1ccc(-c2nc3ccccc3c3nc4ccccc4n23)cc1 | 16 | 13 | 10 | 18 | 14 | 10 | 18 | 12 | 9 | 
8 | 2.5 (≈ 4.82 µM) | 2.5 (≈ 4.82 µM) | 5 (≈ 9.64 µM) | 5 (≈ 9.64 µM) | 2.5 (≈ 4.82 µM) | 10 (≈ 19.3 µM) | 5 (≈ 9.64 µM) | 5 (≈ 9.64 µM) | 2.5 (≈ 4.82 µM) |  | c1ccc2c(c1)nc(-c1ccc(-c3nc4ccccc4c4nc5ccccc5n34)s1)n1c3ccccc3nc21 | 50 | 52 | 55 | 55 | 50 | 51 | 51 | 46 | 48 | 
9 | 15 (≈ 49.8 µM) | 10 (≈ 33.2 µM) | 15 (≈ 49.8 µM) |  | 5 (≈ 16.6 µM) | 15 (≈ 49.8 µM) | 15 (≈ 49.8 µM) | 10 (≈ 33.2 µM) | 5 (≈ 16.6 µM) | 10 (≈ 33.2 µM) | c1csc(-c2nc3ccccc3c3nc4ccccc4n23)c1 | 36 | 50 | 51 | 51 | 45 | 48 | 50 | 40 | 46 | 
10 | 15 (≈ 50.6 µM) | 15 (≈ 50.6 µM) | 20 (≈ 67.5 µM) |  | 10 (≈ 33.7 µM) | 20 (≈ 67.5 µM) | 20 (≈ 67.5 µM) | 15 (≈ 50.6 µM) | 10 (≈ 33.7 µM) | 15 (≈ 50.6 µM) | c1ccc(-c2nc3ccccc3c3nc4ccccc4n23)nc1 | 35 | 49 | 49 | 50 | 42 | 48 | 51 | 38 | 45 | 

Row | Compound | MIC [10] [µg/mL] | MIC [11] [µg/mL] | MIC [12] [µg/mL] | MIC [13] [µg/mL] | MIC [14] [µg/mL] | MIC [15] [µg/mL] | MIC [16] [µg/mL] | MIC [17] [µg/mL] | MIC [18] [µg/mL] | MIC [19] [µg/mL] | zone of inhibition at 1000 µg/mL [1] [mm] | zone of inhibition at 1000 µg/mL [2] [mm] | zone of inhibition at 1000 µg/mL [3] [mm] | zone of inhibition at 1000 µg/mL [4] [mm] | zone of inhibition at 1000 µg/mL [5] [mm] | zone of inhibition at 1000 µg/mL [6] [mm] | zone of inhibition at 1000 µg/mL [7] [mm] | zone of inhibition at 1000 µg/mL [8] [mm] | zone of inhibition at 1000 µg/mL [9] [mm] | MIC [20] [µg/mL]
11 | CC1(C)S[C@@H]2[C@H](NC(=O)[C@H](N)c3ccccc3)C(=O)N2[C@H]1C(=O)O [AMPICILLIN] |  | 15 (≈ 42.9 µM) | 10 (≈ 28.6 µM) |  | 10 (≈ 28.6 µM) | 20 (≈ 57.2 µM) | 10 (≈ 28.6 µM) | 25 (≈ 71.5 µM) |  |  | 45 | 35 |  | 48 | 39 |  | 40 | 45 |  | 
12 | CC(=O)N1CCN(c2ccc(OCC3COC(Cn4ccnc4)(c4ccc(Cl)cc4Cl)O3)cc2)CC1 (centres undefined) [KETOCONAZOLE] | 25 (≈ 47 µM) |  |  | 20 (≈ 37.6 µM) |  |  |  |  |  |  |  |  | 45 |  |  | 40 |  |  | 41 | 15 (≈ 28.2 µM)
